Screens from PubChem.
KCNQ1 block: inhibitors of human KCNQ1 potassium channel | P51787 | B-score at 10 µM | 1.3% of 310,000 active | AID 2642 | CHO-K1 KCNQ1, FluxOR thallium flux fluorescence; hits give high values;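 active means compounds whose thallium flux B-score, printed positive for inhibition, exceeds three library SD while starting fluorescence stays within three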;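 further: channel opened by potassium depolarization with thallium stimulus after 20 min compound exposure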
Target sequence (P51787 whole entry, looked up): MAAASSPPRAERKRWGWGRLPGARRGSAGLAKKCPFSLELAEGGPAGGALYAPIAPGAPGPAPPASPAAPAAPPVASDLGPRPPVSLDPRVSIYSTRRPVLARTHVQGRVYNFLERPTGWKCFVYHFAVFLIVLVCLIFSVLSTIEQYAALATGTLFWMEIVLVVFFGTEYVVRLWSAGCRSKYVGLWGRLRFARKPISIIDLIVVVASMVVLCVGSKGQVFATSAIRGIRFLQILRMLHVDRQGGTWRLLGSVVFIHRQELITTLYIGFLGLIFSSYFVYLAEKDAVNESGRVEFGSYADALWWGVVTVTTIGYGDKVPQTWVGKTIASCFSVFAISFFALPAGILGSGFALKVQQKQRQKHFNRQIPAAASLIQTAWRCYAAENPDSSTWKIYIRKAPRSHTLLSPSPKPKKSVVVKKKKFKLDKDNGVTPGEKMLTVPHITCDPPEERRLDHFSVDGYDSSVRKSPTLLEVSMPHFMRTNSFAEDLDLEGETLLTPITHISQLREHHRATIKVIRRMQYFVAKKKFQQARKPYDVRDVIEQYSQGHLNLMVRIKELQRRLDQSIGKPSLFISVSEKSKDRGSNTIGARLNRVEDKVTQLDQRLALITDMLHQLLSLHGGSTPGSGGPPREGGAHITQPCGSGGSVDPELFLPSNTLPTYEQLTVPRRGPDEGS
KCNK3 block: human KCNK3 channel inhibition, primary screen | AID 602410 | 0.84% of 340,000 active | B-score at 10 µM | CHO-KCNK3 thallium flux, FluxOR fluorescence; hits give low values;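 active means B-score under library mean minus 4 SD, starting fluorescence ratio at most library mean plus 5 SD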;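 further: more negative B-score means stronger inhibition of thallium flux through KCNK3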
KCNK9 inh: blocks the human KCNK9 two-pore domain potassium channel; AID 488922; Q9NPC2; B-score at 10 µM; 1.2% of 310,000 active; HEK293 KCNK9, FluxOR thallium flux fluorescence; hits give low values;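 active means ratio B-score over 3 SD below the library mean, with starting fluorescence within 5 SD of its mean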;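 further: negative B-score means less thallium flux so channel inhibition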
Kir21 block: blocks the mouse Kir2.1 inward-rectifier potassium channel; B-score at 10 µM; 0.85% of 310,000 active; HEK293-Kir2.1, FluxOR thallium flux fluorescence; hits give low values; AID 1672;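 active means fluorescence ratio B-score at or below minus 3 SD of library scores, with starting-brightness B-score within 2 SD, cut at about -4.2 in these data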;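 further: channel flux triggered by added potassium and thallium sulfate stimulus; B-score of peak minus minimum fluorescence over baseline after thallium stimulus; more negative B-score means stronger Kir2.1 block with less thallium influx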
hERG protect: compounds protecting human hERG from proarrhythmic drug block. CHO-hERG, FluxOR thallium flux, dofetilide IC70 present. activation (rescue from dofetilide block), less the hit threshold, % at 10 µM. 0.51% of 310,000 active. Q12809;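 active means activation above the mean of controls blocked by dofetilide plus 5 SD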;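 further: thallium influx through hERG after potassium depolarization seen as dye fluorescence rise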
KCNQ1 pot: human KCNQ1 channel potentiation or activation; P51787; 0.35% of 310,000 active; CHO-K1 KCNQ1, thallium flux FluxOR fluorescence; hits give high values; B-score at 10 µM;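 active means fluorescence ratio B-score, a plate-corrected score, at least three library SD, with initial intensity B-score within 5 SD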
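assay system = CHO-K1 cells stably expressing KCNQ1 | medium = assay buffer, equal DMSO in all wells | timing = 37 °C overnight plating, 90-min dark dye load, 20-min compound pretreatment | measured by = kinetic FluxOR thallium fluorescence, 10-s 1-Hz baseline, 110-s post-stimulus read | measure = fluorescence change relative to baseline, converted to B score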
KCNK9 block conf: human KCNK9 inhibitor confirmation | shares compounds with KCNK9 inh | HEK293 KCNK9 cells, FluxOR thallium flux fluorescence | inhibition, % at 10 µM | 43% of 4,900 active | AID 492992;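 active means thallium signal inhibited by more than 5 SD of the compound-free buffer control wells, on both duplicate plates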;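 further: 0% = assay buffer control wells without compound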
Kir2-1 spec: selectivity of KCNK9 modulators against mouse Kir2.1; shares compounds with KCNK9 inh; Kir2.1 cells, FluxOR thallium flux fluorescence; inhibition, % at 10 µM; 4% of 4,900 active;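 active means thallium signal drop more than 5 SD beyond the mean of the no-compound control wells, seen in both duplicate plates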;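 further: signal is fluorescence rise after thallium addition divided by baseline fluorescence; plate controls were assay buffer only for no effect and full block by chlorpromazine control for full effect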
KCNK9 uninduced: non-induced cell nonspecific activity of KCNK9 modulators; shares compounds with KCNK9 inh; non-induced KCNK9-HEK293, FluxOR thallium flux; inhibition, % at 10 µM; 40% of 4,900 active; AID 492997;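 active means thallium signal drop beyond 5 SD of the untreated control mean, on both duplicate plates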;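 further: plate controls were buffer only IC0 wells for no effect and SID17386958 at its maximal inhibitory level for full effect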
* marks the source's active call; other numbers are inactive results; i = inactive; . = no result given; ! = a repeat was not active. Only some compounds are listed: those with a hit (about 3.7% of all), similar ones and a draw of the others.

SMILES | KCNQ1 block | KCNK3 block | KCNK9 inh | Kir21 block | hERG protect | KCNQ1 pot | KCNK9 block conf | Kir2-1 spec | KCNK9 uninduced
Cc1c(NC(=O)COC(=O)CCc2c[nH]c3ccccc23)c(=O)n(-c2ccccc2)n1C | i | i | i | 0.02 | -5 | i | . | . | .
CCOC(=O)/C(=C/c1c2ccccc2cc2ccccc12)NC(=O)c1ccccc1 | i | -11* | -16* | -0.03 | -7 | i | 58%* | i | 39%*
CCOc1ccc(N2CC(C(=O)Nc3cc(Cl)ccc3-n3cncn3)CC2=O)cc1 (stereo unspecified) | i | i | i | 1.9 | -4 | i | . | . | .
COc1cc(C)ccc1OCCOCCOc1cc(C)c(C)cc1Br | i | i | i | -1 | -11 | i | i | i | i
C/C(=N/NC(=O)CNC(=O)c1cccnc1)c1ccc(Cl)c(Cl)c1 | i | i | i | 1 | -5 | i | . | . | .
CCOC(=O)C1=C(CC)Nc2ccccc2N/C1=N\S(=O)(=O)c1ccc2ccccc2c1 | i | i | i | 0.1 | -17 | i | i | i | i
C=CCN(C)CC/C=C1\c2ccccc2CSc2ccccc21 | i | i | i | -4 | -12 | i | i | i | i
CCOC(=O)C1CCN(C(=O)COc2ccc(Br)cc2Br)CC1 | i | i | i | -2 | -14 | i | . | . | .
O=C(Nc1ccccc1)Nc1ccc(Br)cc1F | i | i | i | -0.79 | -11 | i | . | . | .
COc1cc(C2NC(=O)NC(C)=C2C(=O)OCc2ccccc2)ccc1O (stereo unspecified) | i | i | i | 0.34 | -11 | i | . | . | .
COc1ccc(CCNC(=O)C2=CCN(S(=O)(=O)c3ccc(F)cc3)CC2)cc1OC | i | i | i | -0.06 | -1 | i | . | . | .
O=C(COC(=O)C1CCC1)NCc1ccc(Cl)cc1Cl | i | i | i | -0.57 | -12 | i | . | . | .
Cc1sc(NC(=O)C2CCCCC2)c(C#N)c1-c1ccccc1 | i | i | i | 1.1 | -10 | i | i | i | i
CC(=O)c1nnn(-c2nc(N)nc(N(c3ccccc3)c3ccccc3)n2)c1C | i | i | i | -1.2 | -8 | i | . | . | .
O=C(NCc1ccc(F)cc1F)Nc1cnccc1C(F)(F)F | i | i | i | -0.01 | -5 | i | . | . | .
O=C(OCC(=O)N1CCCc2ccccc21)c1cccc(C(F)(F)F)c1 | i | i | i | 0.01 | -12 | i | i | i | i
O=C(c1ccc2c(c1)OCO2)C1CCCN(C(=O)NCc2ccccc2)C1 (stereo unspecified) | i | i | i | 0 | -4 | i | . | . | .
C/C(C/C(C)=C1/SC(=S)NC1=O)=C1\SC(=S)NC1=O | . | i | . | . | . | . | . | . | .
CCCN1C(=O)SC(CC(=O)Nc2cccc3ccccc23)C1=O (stereo unspecified) | i | i | i | 2 | -3 | i | . | . | .
CCCCN(C(=O)COC(=O)CSc1ccc([N+](=O)[O-])cc1)c1c(N)n(CCC)c(=O)[nH]c1=O | i | i | i | -1 | -17 | i | . | . | .
CCc1nnc(NS(=O)(=O)c2ccc(NC(=O)c3ccc(Cl)cc3)cc2)s1 | i | i | i | 1 | -10 | i | . | . | .
CC1=NNC(=O)/C1=C\c1cn(-c2ccccc2)nc1-c1cccs1 | i | i | i | 1 | -6 | i | i | i | i
CCCCn1c(NCc2ccccc2O)nc2ccccc21 | i | i | i | 1.7 | -11 | i | . | . | .
O=C(CCC(=O)c1cccs1)OCc1nc2ccccc2s1 | i | i | i | 1.1 | -7 | i | . | . | .
Oc1ccccc1N1CCN(c2nc(-c3cccs3)nc3ccccc23)CC1 | i | i | -13* | 1.2 | -14 | i | 40%* | i | 28%*
SMILES | KCNQ1 block | KCNK3 block | KCNK9 inh | Kir21 block | hERG protect | KCNQ1 pot | KCNK9 block conf | Kir2-1 spec | KCNK9 uninduced
COc1ccc(C(C(=O)NC2CCCC2)N(Cc2ccccc2)C(=O)c2nsc(Cl)c2Cl)cc1 (stereo unspecified) | i | i | i | -1.2 | -7 | i | . | . | .
Cc1ccc(S(=O)(=O)N2CCCC2)cc1C(=O)NCCOc1ccccc1 | . | i | . | . | . | . | . | . | .
CCOn1c(=O)c(-c2cccs2)[n+]([O-])c2ccccc21 | i | i | i | -1.9 | -4 | i | . | . | .
COc1ccc(OC)c(NC(=O)CSCc2cnn(-c3ccccc3)c2-n2cccc2)c1 | i | i | i | -4.3* | -11 | i | i | i | 29%*
Cc1ccc(SCC(=O)O/N=C(\N)c2ccc([N+](=O)[O-])cc2)cc1 | i | i | i | -0.87 | -10 | i | i | i | i
O=C(CCc1ccccc1)C(=O)N1CCCC(C(=O)c2cccc(Cl)c2)C1 (stereo unspecified) | i | i | i | -0.48 | -6 | i | i | 32%* | 37%*
COc1cccc(-c2ccc(NC(=O)C3CCCN(Cc4cnc(C)n4C)C3)cc2)c1 (stereo unspecified) | i | i | i | -0.29 | -20 | i | . | . | .
CCOC(=O)C1CCN(CCCSc2ccc(Cl)cc2)CC1 | i | i | i | -4.2* | -5 | i | i | i | i
COc1ccc(S(=O)(=O)N2CCc3ccccc32)cc1C(=O)NCc1ccco1 | . | i | . | . | . | . | . | . | .
O=C(CNC(=O)Cc1ccccc1)NCc1cccc(C(F)(F)F)c1 | i | i | i | -0.26 | -10 | i | . | . | .
CCN1CCN(c2nc(-c3cccs3)nc3ccccc23)CC1 | i | i | i | -1.3 | -13 | i | . | . | .
CC(C)(C)c1ccc(OCCCn2ccnc2)cc1 | i | i | i | 0.25 | -8 | i | . | . | .
CC(=O)c1cccc(NC(=O)Cc2ccc3c(c2)CCCC3)c1 | i | i | i | 1.9 | 1 | i | . | . | .
